# What was measured:
# Assay type in all cases: functional
# K562 [1] = experiment: Growth inhibition of human K562 cells incubated for 48 hrs by sulforhodamine B assay; conditions: K562, 48 h
# How it was run: (§1)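 Cells were plated at 5,000–40,000 per well according to doubling time and preincubated 24 h at 37 °C in 5% CO2; time-zero plates were then TCA-fixed. Five concentrations (10-fold or ½-log dilutions, DMSO stock) were incubated 48 h. Cells were TCA-fixed, stained with 0.4% SRB and read at 515 nm. GI50 was taken where [(Ti−Tz)/(C−Tz)]×100 = 50.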
# [2] = Growth inhibition of human SW620 cells incubated for 48 hrs by sulforhodamine B assay; conditions: SW-620, 48 h; how it was run: as §1
# SK-MEL-2 = experiment: Growth inhibition of human SK-MEL-2 cells incubated for 48 hrs by sulforhodamine B assay; conditions: SK-MEL-2, 48 h; how it was run: as §1
# CCRF-CEM = experiment: Growth inhibition of human CCRF-CEM cells assessed as cell growth at 10^-7 M incubated for 48 hrs by sulforhodamine B assay; conditions: read-out: Activity
# How it was run: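 Leukemia line in the five-dose format: five concentrations from 10-fold or ½-log serial dilutions. Plated at 5,000–40,000 cells per well, preincubated 24 h, then compound added for 48 h at 37 °C, 5% CO₂. Sulforhodamine B absorbance read at 515 nm. Growth is computed against time-zero (Tz) and control (C) readings; GI₅₀ is where [(Ti−Tz)/(C−Tz)]×100 = 50.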
# [3] = Growth inhibition of human RXF393 cells assessed as cell growth at 10^-5 M incubated for 48 hrs by sulforhodamine B assay; conditions: RXF 393, 48 h, read-out: Activity
# [4] = Growth inhibition of human MOLT4 cells assessed as cell growth at 10^-4 M incubated for 48 hrs by sulforhodamine B assay; conditions: MOLT-4, 48 h, read-out: Activity
# M14 = experiment: Growth inhibition of human M14 cells assessed as cell growth at 10^-7 M incubated for 48 hrs by sulforhodamine B assay; conditions: M14, 48 h, read-out: Activity
# [5] = Growth inhibition of human OVCAR5 cells assessed as cell growth at 10^-4 M incubated for 48 hrs by sulforhodamine B assay; conditions: OVCAR-5, 48 h, read-out: Activity
# SK-MEL-5 = experiment: Growth inhibition of human SK-MEL-5 cells assessed as cell growth at 10 uM incubated for 48 hrs by sulforhodamine B assay; conditions: SK-MEL-5, 48 h, read-out: Activity
# [6] = Growth inhibition of human OVCAR5 cells assessed as cell growth at 10 uM incubated for 48 hrs by sulforhodamine B assay; conditions: OVCAR-5, 48 h, read-out: Activity
# ACHN = experiment: Growth inhibition of human ACHN cells assessed as cell growth at 10 uM incubated for 48 hrs by sulforhodamine B assay; conditions: read-out: Activity
# How it was run: (§2)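 One-dose screen at 10 µM final. Cells are plated at 5,000–40,000 per well according to doubling time and preincubated 24 h at 37 °C, 5% CO₂. Compound (DMSO stock diluted in medium with 50 µg/ml gentamicin) is then added for 48 h. Growth percent is read by sulforhodamine B staining, absorbance at 515 nm.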
# [7] = Growth inhibition of human TK10 cells assessed as cell growth at 10 uM incubated for 48 hrs by sulforhodamine B assay; conditions: TK-10, 48 h, read-out: Activity
# SR = experiment: Growth inhibition of human SR cells assessed as cell growth at 10^-8 M incubated for 48 hrs by sulforhodamine B assay; conditions: read-out: Activity
# NCI-H522 = experiment: Growth inhibition of human NCI-H522 cells assessed as cell growth at 10^-6 M incubated for 48 hrs by sulforhodamine B assay; conditions: NCI-H522, 48 h, read-out: Activity
# [8] = Growth inhibition of human HCT15 cells assessed as cell growth at 10^-6 M incubated for 48 hrs by sulforhodamine B assay; conditions: HCT-15, 48 h, read-out: Activity
# How it was run: (§3)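 Cells seeded at 5,000–40,000/well according to doubling time and preincubated 24 h at 37 °C, 5% CO2. Time-zero plates were TCA-fixed. DMSO concentrate was diluted in medium with 50 µg/ml gentamicin to give five concentrations (10-fold or ½ log steps), then exposed 48 h. Cells were TCA-fixed, stained with 0.4% SRB and read at 515 nm. Percent growth was taken against time-zero and control; GI50, TGI and LC50 derived.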
# [9] = Growth inhibition of human SW620 cells assessed as cell growth at 10^-6 M incubated for 48 hrs by sulforhodamine B assay; conditions: SW-620, 48 h, read-out: Activity
# [10] = Growth inhibition of human SF295 cells assessed as cell growth at 10^-8 M incubated for 48 hrs by sulforhodamine B assay; conditions: SF-295, 48 h, read-out: Activity
# [11] = Growth inhibition of human OVCAR4 cells assessed as cell growth at 10^-6 M incubated for 48 hrs by sulforhodamine B assay; conditions: OVCAR-4, 48 h, read-out: Activity
# 786-0 = experiment: Growth inhibition of human 786-0 cells assessed as cell growth at 10^-6 M incubated for 48 hrs by sulforhodamine B assay; conditions: 786-0, 48 h, read-out: Activity
# How it was run: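 Five-dose assay: five concentrations from 10-fold or ½-log serial dilutions. Cells are plated at 5,000–40,000 per well according to doubling time, grown 24 h, then exposed 48 h at 37 °C, 5% CO₂. Fixed with cold 50% TCA (final addition) for 60 min at 4 °C and stained with 0.4% SRB in 1% acetic acid. Bound dye is solubilized in 10 mM Tris base and read at 515 nm. GI₅₀ is where [(Ti−Tz)/(C−Tz)]×100 = 50, with a time-zero plate as Tz.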
# [12] = Growth inhibition of human DU145 cells assessed as cell growth at 10^-6 M incubated for 48 hrs by sulforhodamine B assay; conditions: DU-145, 48 h, read-out: Activity; how it was run: as §3
# K562 [13] = experiment: Growth inhibition of human K562 cells assessed as cell growth at 10 uM incubated for 48 hrs by sulforhodamine B assay; conditions: K562, 48 h, read-out: Activity
# A549 = experiment: Growth inhibition of human A549/ATCC cells assessed as cell growth at 10 uM incubated for 48 hrs by sulforhodamine B assay; conditions: A549, 48 h, read-out: Activity; how it was run: as §2
# [14] = Growth inhibition of human SW620 cells assessed as cell growth at 10 uM incubated for 48 hrs by sulforhodamine B assay; conditions: SW-620, 48 h, read-out: Activity
# [15] = Growth inhibition of human SF268 cells assessed as cell growth at 10 uM incubated for 48 hrs by sulforhodamine B assay; conditions: SF-268, 48 h, read-out: Activity
# [16] = Growth inhibition of human breast cancer cells incubated for 48 hrs by sulforhodamine B assay; conditions: Cancer cell lines; for CC50: read-out: LC50 (the source's name)
# [17] = read-out: LC50 (the source's name)
# [18] = read-out: pLC50 (the source's name) (converted)
structure (smiles),measurement,setting,value
c1ccc(-c2nc(Nc3ccc(-c4nc5ccccc5[nH]4)cc3)nc(N3CCOCC3)n2)cc1,GI50,K562 [1]; read-out: GI50,0.295 µM
same,CC50,K562 [1]; [17],8.31 µM
same,TGI,K562 [1]; read-out: TGI,0.959 µM
same,GI50,K562 [1]; read-out: pGI50 (converted),0.295 µM
same,CC50,K562 [1]; [18],8.32 µM
same,TGI,K562 [1]; read-out: pTGI (converted),0.955 µM
same,GI50,[2]; read-out: GI50,0.627 µM
same,CC50,[2]; [17],5.82 µM
same,TGI,[2]; read-out: TGI,2.17 µM
same,GI50,[2]; read-out: pGI50 (converted),0.631 µM
same,CC50,[2]; [18],5.75 µM
same,TGI,[2]; read-out: pTGI (converted),2.19 µM
same,GI50,SK-MEL-2; read-out: GI50,1.97 µM
same,CC50,SK-MEL-2; [17],6.55 µM
same,TGI,SK-MEL-2; read-out: TGI,3.59 µM
same,GI50,SK-MEL-2; read-out: pGI50 (converted),1.95 µM
same,CC50,SK-MEL-2; [18],6.61 µM
same,TGI,SK-MEL-2; read-out: pTGI (converted),3.63 µM
same,growth at 0.1 µM,CCRF-CEM,99%
same,growth at 10 µM,[3],-63%
same,growth at 100 µM,[4],-52%
same,growth at 0.1 µM,M14,103%
same,growth at 100 µM,[5],-75%
same,growth at 10 µM,SK-MEL-5,-95.4%
same,growth at 10 µM,[6],0.63%
same,growth at 10 µM,ACHN,-58.9%
same,growth at 10 µM,[7],-58.1%
same,growth at 0.01 µM,SR,100%
same,growth at 1 µM,NCI-H522,109%
same,growth at 1 µM,[8],13%
same,growth at 1 µM,[9],39%
same,growth at 0.01 µM,[10],94%
same,growth at 1 µM,[11],93%
same,growth at 1 µM,786-0,9%
same,growth at 1 µM,[12],63%
same,growth at 10 µM,K562 [13],-30.1%
same,growth at 10 µM,A549,-68.5%
same,growth at 10 µM,[14],-82.9%
same,growth at 10 µM,[15],-43.4%
same,GI50,[16],1.63 µM
same,TGI,[16],4.08 µM
same,CC50,[16],8.74 µM
Fc1ccc(-c2nc(Nc3ccc(-c4nc5ccccc5[nH]4)cc3)nc(N3CCOCC3)n2)cc1,GI50,K562 [1]; read-out: GI50,2.45 µM
same,CC50,K562 [1]; [17],> 100 µM
same,GI50,K562 [1]; read-out: pGI50 (converted),2.45 µM
same,CC50,K562 [1]; [18],> 100 µM
same,GI50,[2]; read-out: GI50,2.19 µM
same,CC50,[2]; [17],> 100 µM
same,TGI,[2]; read-out: TGI,4.8 µM
same,GI50,[2]; read-out: pGI50 (converted),2.19 µM
same,CC50,[2]; [18],> 100 µM
same,TGI,[2]; read-out: pTGI (converted),4.79 µM
same,GI50,SK-MEL-2; read-out: GI50,2.33 µM
same,CC50,SK-MEL-2; [17],> 100 µM
same,TGI,SK-MEL-2; read-out: TGI,5.49 µM
same,GI50,SK-MEL-2; read-out: pGI50 (converted),2.34 µM
same,CC50,SK-MEL-2; [18],> 100 µM
same,TGI,SK-MEL-2; read-out: pTGI (converted),5.5 µM
same,growth at 0.1 µM,CCRF-CEM,104%
same,growth at 10 µM,[3],-37%
same,growth at 100 µM,[4],-33%
same,growth at 0.1 µM,M14,99%
same,growth at 100 µM,[5],-31%
same,growth at 10 µM,SK-MEL-5,-90.7%
same,growth at 10 µM,[6],66.3%
same,growth at 10 µM,ACHN,9%
same,growth at 10 µM,[7],43.9%
same,growth at 0.01 µM,SR,108%
same,growth at 1 µM,NCI-H522,97%
same,growth at 1 µM,[8],74%
same,growth at 1 µM,[9],100%
same,growth at 0.01 µM,[10],93%
same,growth at 1 µM,[11],96%
same,growth at 1 µM,786-0,73%
same,growth at 1 µM,[12],98%
same,growth at 10 µM,K562 [13],-22%
same,growth at 10 µM,A549,11.2%
same,growth at 10 µM,[14],3.57%
same,growth at 10 µM,[15],34.1%
same,GI50,[16],2.09 µM
same,TGI,[16],5.55 µM
same,CC50,[16],> 100 µM

# Reference: ChEMBL document CHEMBL3808334, “Synthesis and in vitro evaluation of novel triazine analogues as anticancer agents and their interaction studies with bovine serum albumin” (Eur J Med Chem, 2016)
